Screening data (PubChem)
TAAR1 ag: human TAAR1 agonists, primary screen, Fluo-8 calcium fluorescence, CHO RD-HGA16 cells; vehicle wells 0%, saturating PEA agonist 100%; hit rate 0.99% among 360,000; Trace amine-associated receptor 1 (Homo sapiens), Q96RJ0; activation, % at 3 µM;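 active = activation above the mean activation of all test compounds in the run plus 3 SD, cut at about 38% in these data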
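Test system: RD-HGA16 (CHO) cells co-expressing Gα16 and hTAAR1 | Doses: Single dose, 3 µM | Schedule: 17-24 h seeding, 75 min 37 °C dye, 30 min RT | Evaluation: % activation from peak over basal fluorescence ratio, DMSO-to-PEA scaled | Technique: Kinetic Fluo-8 calcium fluorescence | Benchmarks: Low control DMSO, high control PEA (EC100)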
GPR7 antag: GPR7 receptor antagonists, primary screen, cell-based, fluorescence, single concentration. inhibition, % at 4.4 µM. hit rate 1.1% among 290,000. Neuropeptides B/W receptor type 1 (Homo sapiens), P48145. GPR7-expressing cells, fluorescence antagonist assay; in the data active = inhibition above about 16%, passing the limit was not always enough;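 also: cells stimulated with the agonist NPW; 0% = agonist with vehicle and 100% = vehicle without agonist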
CHO parental Ca: ATP-evoked calcium signal inhibitors, parental CHO, primary screen, counter-screen for OX1R antagonist project, cell-based, fluorescence, Fluo-8 calcium dye | parental CHO-K1, ATP-induced calcium, Fluo-8 fluorescence | inhibition, % at 5.6 µM | hit rate 0.63% among 330,000 | AID 463079, 2010;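 active = inhibition above that plate's mean sample inhibition plus 3 SD, cut at about 26% in these data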;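 also: 0% = ATP-challenged DMSO wells and 100% = DMSO wells without ATP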
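Assay system: parental CHO cells; Read-out basis: percent inhibition of ATP-evoked calcium rise, normalized to controls; Benchmarks: ATP and no-ATP DMSO wells; Compound dosing: single nominal dose of 5.6 µM per compound; Signal: Fluo-8 calcium dye fluorescence; Also added: ATP as calcium-mobilizing challenge; Repeats: singlicate.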
TAAR1 antag: human TAAR1 antagonists, primary screen, Fluo-8 calcium fluorescence, CHO RD-HGA16 cells | antagonist | inhibition, % at 3 µM | hit rate 1.5% among 360,000;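 active = inhibition above a per-plate cutoff, the mean inhibition of test compounds on that plate plus 3 SD, cut at about 49% in these data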;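 also: 0% = DMSO plus EC80 beta-PEA response and 100% = DMSO alone without agonist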
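test system = CHO RD-HGA16 cells bearing hTAAR1 | replication = singlicate | controls = DMSO-only wells and EC80 β-PEA-stimulated wells | reagent = EC80 β-phenethylamine stimulus | read-out basis = percent inhibition of PEA-evoked calcium signal, max/basal emission ratio | schedule = seeding 17-24 h prior, 75-min 37 °C, 30-min RT dye loading | signal = kinetic Fluo-8 calcium fluorescence measurement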
OX1R antag-1: OX1R (HCRTR1) antagonists, primary screen, fluorescence, CHO/OX1R cells, Fluo-8 calcium, orexin A; Orexin/Hypocretin receptor type 1 (Homo sapiens), O43613; Fluo-8 calcium fluorescence; inhibition, % at 5 µM; hit rate 0.43% among 330,000;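 active = inhibition above its plate's threshold, mean inhibition of all tested compounds on the plate plus 3 SD, cut at about 37% in these data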;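 also: 0% = orexin A challenge wells and 100% = SB-334867-A antagonist wells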
Target sequence (O43613 whole entry, looked up): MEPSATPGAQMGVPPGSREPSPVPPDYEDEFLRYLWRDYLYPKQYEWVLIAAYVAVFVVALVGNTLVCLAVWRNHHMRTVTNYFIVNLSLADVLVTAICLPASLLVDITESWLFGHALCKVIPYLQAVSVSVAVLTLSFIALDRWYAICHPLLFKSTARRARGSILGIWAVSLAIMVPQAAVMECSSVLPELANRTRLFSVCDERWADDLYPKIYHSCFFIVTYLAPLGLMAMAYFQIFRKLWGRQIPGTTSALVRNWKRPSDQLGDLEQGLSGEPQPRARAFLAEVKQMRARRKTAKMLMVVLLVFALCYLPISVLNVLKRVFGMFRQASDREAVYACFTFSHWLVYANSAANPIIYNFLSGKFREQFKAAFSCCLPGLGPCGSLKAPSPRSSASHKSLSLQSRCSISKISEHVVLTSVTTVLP
OX1R antag-2: antagonists of human orexin 1 receptor (OX1R). hit rate 1.8% among 330,000. AID 485270, 2010. inhibition, % at 6.6 µM. OX1R-expressing cells, FRET antagonist read-out; in the data active = inhibition mostly above about 38%, no sharp cut-off; inactive = mostly below about 40%;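 also: 0% = agonist challenge alone and 100% = reference antagonist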
OX1R Fluo8 conf: OX1R (HCRTR1) antagonists, confirmation, fluorescence, CHO/OX1R cells, Fluo-8 calcium, orexin A; shares compounds with OX1R antag-1; orexin A calcium Fluo-8 fluorescence; inhibition, % at 5 µM; hit rate 38% among 1,100; in the data active = inhibition above about 29%;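 also: 0% = agonist challenge alone and 100% = reference antagonist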
CHO Ca counter: ATP-evoked calcium inhibition in parental CHO, counter-screen for OX1R antagonist project, cell-based, fluorescence, CHO-K1, triplicate | shares compounds with OX1R antag-1 | ATP-induced calcium, Fluo-8 fluorescence | inhibition, % at 5.6 µM | hit rate 9.3% among 1,100 | AID 492965, 2010;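 active = inhibition above a per-plate limit, the mean inhibition of that plate's test compounds plus 3 SD, cut at about 25% in these data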;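 also: 0% = ATP challenge with DMSO and 100% = DMSO without ATP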
OX1R HTRF confirm: OX1R (HCRTR1) antagonists, confirmation, cell-based, HTRF; shares compounds with OX1R antag-2; OX1R-expressing cells, HTRF antagonist assay; inhibition, % at 6.6 µM; hit rate 49% among 1,800; AID 492964, 2010; in the data active = inhibition above about 55%;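 also: CHO cells expressing OX1R stimulated with orexin A at about EC80; 0% = agonist challenge alone and 100% = reference antagonist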
CHO-K1 HTRF: signal inhibition in parental CHO-K1 cells, counter-screen for OX1R antagonist project, cell-based, HTRF. shares compounds with OX1R antag-2. hit rate 48% among 1,800. inhibition, % at 6.6 µM. AID 493232, 2011. HTRF counterscreen; in the data active = inhibition above about 17%;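 also: 0% = agonist challenge with vehicle and 100% = vehicle alone without agonist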
An asterisk follows results filed as active; . = not tested or not shown. Most compounds without a hit are left out; they make up all but 4.5% or so of the library.

SMILES | TAAR1 ag | GPR7 antag | CHO parental Ca | TAAR1 antag | OX1R antag-1 | OX1R antag-2 | OX1R Fluo8 conf | CHO Ca counter | OX1R HTRF confirm | CHO-K1 HTRF
O=C(COC(=O)c1ccc(Br)o1)NCCNC(=O)COC(=O)c1ccc(Br)o1 | 6 | . | -6 | -13 | -23 | 21 | . | . | . | .
CC(C)n1c(=O)[nH][nH]c1=S | 2 | -3 | 11 | -13 | 39* | 63* | 55* | 4 | 79* | 12
COc1ccc(C2CC(=O)C(c3ccc(Br)cc3)=CN2Cc2ccccc2)cc1 (configuration not stated) | 0 | . | . | -28 | . | . | . | . | . | .
O=C(COC(=O)CCc1c[nH]c2ccccc12)Nc1cc([N+](=O)[O-])ccc1Cl | 6 | 2 | -10 | -8 | -13 | 30 | . | . | . | .
COc1ccc(OCC(=O)NNc2c3ccccc3nc3ccccc23)cc1 | 16 | -13 | 8 | 59* | 41* | 102* | 2 | -11 | 33 | 8
CNc1oc(-c2cccc3ccccc23)nc1C#N | -2 | -4 | -15 | 14 | 92* | 90* | 68* | -2 | 94* | 5
CCOc1ccccc1-c1nc(-c2ccc(NC(=O)c3ccc(Br)o3)cc2)no1 | 3 | -15 | -4 | 17 | 35 | 69* | 17 | -3 | 79* | 18*
Fc1cccc2sc(Nc3nc4cc5c(cc4s3)OCO5)nc12 | 2 | -6 | -12 | 39 | 41* | 76* | 22 | 0 | 59* | 6
CC(Sc1nnc2n1CCCCC2)C(=O)Nc1cccc(S(=O)(=O)N2CCOCC2)c1 (configuration not stated) | 5 | . | . | -10 | . | . | . | . | . | .
O=C(CSCC(=O)NN=Cc1ccccc1)NN=Cc1ccccc1 | 31 | . | . | -12 | . | . | . | . | . | .
CCn1c(-c2ccccc2Cl)nn(CC(=O)Nc2cc(Cl)ccc2Cl)c1=S | 23 | -9 | -6 | 4 | 46* | 54* | 8 | -5 | 49 | -6
Cc1occc1C(=O)NCCCCc1ccccc1 | 2 | 13 | -11 | 0 | -17 | 19 | . | . | . | .
Cc1cccc2cc(C#N)c(NCCNS(=O)(=O)c3ccc4c(c3)OCCO4)nc12 | 16 | 1 | -2 | 10 | 34 | 73* | 32* | -5 | 64* | 5
CC(C)CNC(=O)[C@@H]1CSC2c3ccccc3C(=O)N21 (some centres not stated) | 3 | -12 | . | -5 | . | . | . | . | . | .
COc1cccc(CN(C)C(=O)[C@H]2O[C@@H](n3cnc4c(=O)[nH]c(N)nc43)[C@H](O)[C@@H]2O)c1 | 0 | . | . | 1 | . | . | . | . | . | .
CCOC(=O)C1CCN(C(=O)C2CCCN2S(=O)(=O)c2ccc(Cl)cc2)CC1 (configuration not stated) | 0 | -10 | -10 | 5 | -4 | 12 | . | . | . | .
